Screens: PubChem, Broad Institute
Compounds with a hit are over-represented: about 2.9% of the library has one in this group of screens.
PglD DTNB = C. jejuni PglD acetyltransferase inhibitors, primary screen, biochemical, DTNB colorimetric, single point. purified PglD enzyme, DTNB colorimetric CoA detection. inhibition, % at 12.5 µM. 0.098% of 360,000 active; in the data active = inhibition above about 16%, passing the limit was not always enough
PGC1a acetyl inh = inhibitors of PGC1a acetylation signal, primary screen, cell-based, U2OS, AlphaScreen, inhibitor mode; inhibition, % at 15.6 µM; 0.17% of 350,000 active; AlphaScreen anti-acetyl-lysine; with virally co-expressed GCN5 acetyltransferase;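 active = every replicate shows inhibition of at least 40%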;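 note: 0% = neutral control wells and 100% = positive control wells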
Vif inh = HIV Vif self-association inhibitors, primary screen, imaging, HEK293T, single point; HEK293T cells, Vif self-association by quenched fluorescence, 24 h; inhibition, % at 7.49 µM; 0.35% of 340,000 active; in the data active = inhibition above about 50%, passing the limit was not always enough
Cneo AK release = Cryptococcus neoformans cell lysis inducers, primary screen, AK release luminescence, single concentration. 0.2% of 360,000 active. C. neoformans lysis, adenylate kinase release luminescence, 4 h; normalised: neutral wells 0, clomiphene wells 100. AID 651654, 2012. lysis activity, % at 15 µM;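 active = mean lysis activity across replicates of at least 80%, whatever share of replicates individually reach that level; inactive = mean lysis activity below 80%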
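Signal: Adenylate kinase release luminescence | Assay system: Log-phase Cryptococcus neoformans yeast cells | Input: Cells at 5 × 10^6 per mL | Buffer or medium: Fresh YPD growth medium | Compound: Single dose | Schedule: Static 4 h at 37 °C with compound, 1 h detection | Controls: Clomiphene | Read-out: Luminescence rise reflecting yeast cell lysis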
rRNA inh HTS = reduced GFP signal of wild-type E. coli, primary screen, bacterial rRNA inhibitor project, GFP/RFP fluorescence, OD600, single point; E. coli WT GFP vs humanized-ribosome RFP mutants, 24 h; hits give low values; DMSO median 0, no signal -100; GFP signal change (wild-type ribosome), % (no concentration beside the values); 1.6% of 350,000 active; AID 720706, 2013;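 active = significant combined selectivity score with lowered wild-type GFP, culture density cut under 30%, mutant RFP and density less affected; inactive = any of these conditions unmet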
FGF22 binding = binders of human FGF22 protein, primary screen, FGF22 synaptogenesis inhibitor project, biophysical, thermal shift, single point; recombinant FGF22 thermal shift, SYPRO orange fluorescence; percent of sucrose octasulfate shift, DMSO zero; 1.5% of 340,000 active; AID 651658, 2012; Fibroblast growth factor 22 (Homo sapiens), Q9HCT0; activity (Tm shift, normalised), % at 9.99 µM;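 active = mean Tm shift, scaled 0 neutral to 100 positive control, at about 1.3% or above, every replicate too, limit read from the data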
Target sequence (Q9HCT0 whole entry, looked up): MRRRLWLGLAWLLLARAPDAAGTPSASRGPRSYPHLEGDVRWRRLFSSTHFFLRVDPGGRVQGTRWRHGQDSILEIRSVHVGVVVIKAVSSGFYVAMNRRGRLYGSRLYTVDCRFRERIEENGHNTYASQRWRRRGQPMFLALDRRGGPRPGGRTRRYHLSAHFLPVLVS
Numbers without * were called inactive; . = no result given.

SMILES | PglD DTNB | PGC1a acetyl inh | Vif inh | Cneo AK release | rRNA inh HTS | FGF22 binding
C[C@@H]1CN([C@H](C)CO)C(=O)c2cc(NS(=O)(=O)c3cccs3)ccc2O[C@@H](C)CCCCO[C@@H]1CN(C)C(=O)CCCN(C)C | . | -9 | . | . | 3 | 0
COc1cccc(-c2cc3nc(Nc4ccc(OC)c(OC)c4)n(C)c(=O)c3s2)c1 | 1 | . | -6 | -2 | -6 | 0
CO[C@@H]1CN(C)C(=O)c2ccc(NC(=O)Nc3ccccc3)cc2OC[C@H](C)N(C(C)=O)C[C@H]1C | -1 | . | . | 119* | 0 | 0
CCNc1nc(SCC(=O)Nc2ccc(Cl)c(Cl)c2)nc(N(C)C)n1 | -5 | -8 | 2 | 3 | -1 | 45*
COc1ccccc1C=NNC(=O)C(=O)NN=Cc1ccccc1OC | 0 | 6 | 0 | 6 | 7 | 43*
Cc1ccc(NC(=O)Cn2c(O)c(N=NC(N)=S)c3ccccc32)cc1 | -5 | 0 | 66* | 2 | 2 | 0
O=S(=O)(Nc1cc(S(=O)(=O)N2CCOCC2)ccc1N1CCOCC1)c1ccc2c(c1)OCCO2 | . | . | 2 | . | -1 | 44*
CCOCCCNC(C(=O)Nc1ccc(OC)c(Cl)c1)c1ccccc1 (stereo not drawn) | -3 | . | 1 | 2 | -18 | 43*
CC(C)NC(=O)Nc1ccc2c(c1)C(=O)N([C@@H](C)CO)C[C@@H](C)[C@H](CN(C)Cc1ccncc1)OCCCC[C@@H](C)O2 | 0 | 2 | . | 111* | -3 | 1
COc1ccc2c3c(n(C)c2c1)[C@H](CO)N(C(=O)Cc1ccccn1)CC31CCN(Cc2ccccn2)CC1 | . | 5 | . | . | 4 | 0
Cc1cc(-c2nnc(SCC(=O)c3ccc4c(c3)OCCO4)o2)no1 | . | -2 | -7 | 33 | 7 | 44*
C[C@H]1CN(C)C(=O)c2cccc(N(C)C)c2O[C@H]1CN(C)C(=O)OC(C)(C)C | . | . | . | . | 1 | .
C=CC[C@@H](CC(=O)N(CCO)Cc1ccccc1)C(=O)N[C@H](COC(=O)[C@@H](CC=C)Cc1ccc(F)cc1)C(C)(C)C | -2 | 9 | 55* | 1 | 0 | 0
Cc1ccc2c(c1)NC(=O)c1cc([N+](=O)[O-])ccc1O2 | . | . | -2 | . | 7 | 0
O=C(NNC(=O)c1cccc2ccccc12)c1cccc(Br)c1 | 8 | 6 | -1 | 0 | -22* | 0
CC(=O)c1ccc(N2CCN(C(=O)C3CCCN(c4ncnc5c4nc4n5CCCCC4)C3)CC2)cc1 (stereo not drawn) | -1 | -6 | -5 | -1 | 3 | 0
S=C(Nc1ccccn1)NC1CCCCC1 | 0 | 3 | 0 | 17 | -23* | 0
C[C@@H]1COCc2cn(nn2)CC[C@@H](Cc2ccccc2)C(=O)N1 | . | . | . | . | -1 | .
Cc1ccc(S(=O)(=O)N2CCOCC2)cc1C(=O)N1CCOCC1 | -2 | . | -2 | 1 | . | .
Cc1cc(C)c(S(=O)(=O)N2CCCOC2CNC(=O)C(=O)NCCc2c[nH]c3ccccc23)c(C)c1 (stereo not drawn) | . | . | -4 | . | . | .
CCCc1c(C(=O)N/N=C(\C)c2ccc(CC(C)C)cc2)nnn1-c1nonc1N | . | 0 | -3 | -2 | 7 | 44*
CCC(=O)N[C@H]1C=C[C@@H](CC(=O)OC)O[C@@H]1CO | 0 | 2 | . | 88* | 3 | 0
